Published values pooled from the literature.
EGFR L861Q: Epidermal growth factor receptor (EGFR, Homo sapiens, UniProt P00533, L861Q)
EGFR del746-750: Epidermal growth factor receptor (EGFR, Homo sapiens, UniProt P00533, del746-750)
EGFR: Epidermal growth factor receptor (EGFR, Homo sapiens, UniProt P00533)

| Structure (SMILES) | target | read-out | action | technique | concentration | endpoint | value |
| --- | --- | --- | --- | --- | --- | --- | --- |
| CC/C(=N\NC(=O)NCc1cccc(O)c1)c1ccc(O)c(C)c1O | Epidermal growth factor receptor (EGFR, Homo sapiens, UniProt P00533, T790M) | enzyme activity | inhibitor |  | 0.1 µM | inhibition | 1.5% |
| COc1cc(-c2cc(-c3ccc(N4CCNCC4)cc3)cnc2N)cc(OC)c1OC | EGFR L861Q | enzyme activity | inhibitor |  | 0.1 µM | inhibition | 6% |
| O=c1nc(-c2ccccn2)sc2ccccc12 | Epidermal growth factor receptor (EGFR, Homo sapiens, UniProt P00533, G719S) | cell-free assay |  | competition with immobilised ligand | 1 µM | remaining binding | 71% |
| Cc1cc(NC(=O)c2cccc3cc(-c4cccc5[nH]nc(N)c45)ccc23)ccc1F | Epidermal growth factor receptor (EGFR, Homo sapiens, UniProt P00533, L858R/T790M) | enzyme activity | inhibitor |  | 0.1 µM | activity vs control | 103% |
| Nc1ncnc2occ(-c3ccc(NC(=O)Nc4cc(C(F)(F)F)ccc4F)cc3)c12 | EGFR del746-750 | cell-free assay |  |  | 20 µM | remaining signal | 34% |
| CC(C)(O)c1cncc(-c2nc3ccc(F)cc3n2C2CC2)c1 | EGFR | cell-free assay |  | competition with immobilised ligand | 1 µM | remaining binding | 100% |
| Cc1ccc(C(=O)Nc2ccc(CN3CCN(C)CC3)c(C(F)(F)F)c2)cc1C#Cc1cnc2cccnn12 | EGFR del746-750 | cell-free assay |  |  | 23.5 nM | remaining signal | 64% |
| CCCCN(CCCC)C(=O)CN1C[C@@H](c2cc(OC)c3c(c2)OCO3)[C@H](C(=O)O)[C@H]1CC(C)(C)CCC | EGFR L861Q | cell-free assay |  | competition with immobilised ligand | 1 µM | remaining binding | 100% |
| Cc1ccc(NC(=O)c2ccc(C)c(C(F)(F)F)c2)cc1C#Cc1nn(C2CCC(O)CC2)c2ncnc(N)c12 (stereo not shown) | EGFR L861Q | cell-free assay |  |  | 10 µM | remaining signal | 0% |
| Cc1cnc(NC2CCOCC2)nc1-n1cnc(C(=O)NC(CN)c2cc(F)cc(Cl)c2)c1 (stereo not shown) | EGFR | enzyme activity | inhibitor | radiometric | 1 µM | remaining activity | 108% |
